Measurements reported in PubChem BioAssay.
Active and inactive are the calls of the source.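 How the source made its calls, unless noted: active means viability at or below 30% in both replicate assays; inconclusive means viability at or below 30% in just one of the two assays; inactive means the rest.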

Columns and labels:
[1] = Her2 expression decrease, cell viability multiplex – SKBR3 breast tumor cells, AlphaScreen, ATP viability, primary screen (AID 461;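 active means Her2 level under about 52% in both replicate screens, with viability over 70% of control, limit read from the data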;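 on Her2 level: lower value means less Her2 protein in the cells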;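 on viability: percent of carrier control wells set as 100% viability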); settings: SKBR3 Her2 protein level, 18-24 h, measured here: SKBR3 viability, ATP luminescence, at 10 µM
[2] = molecular target: Receptor tyrosine-protein kinase erbB-2 (Homo sapiens) (UniProt P04626); assay: as above; settings: 18-24 h, at 10 µM, stronger effect = lower value
[3] = reduced viability of SK-BR-3 breast cancer cells – cell-based, 24 h, human, pilot screen (AID 572;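 active means viability at or below 10% of carrier control in both of two separate runs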;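 further: compound exposure lasted between 18 and 24 h rather than exactly 24 h; 100% = carrier-treated control wells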); settings: SK-BR-3 viability, CellTiter-Glo luminescence, at 10 µM, stronger effect = lower value
[4] = HUVEC growth inhibition – cell-based, human, primary screen (AID 575); settings: HUVEC proliferation, CellTiter-Glo luminescence, 72 h; at 10 µM; stronger effect = lower value;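 further: 100% = median of untreated cell wells with 0.1% DMSO on each plate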
How it was run: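 Material: primary human umbilical vein endothelial cells / Schedule: 72 h exposure, 37 °C, 5% CO2, 30 min RT equilibration / Signal: ATP-based CellTiter-Glo luminescent read / Read-out basis: percent of median DMSO-control luminescence / Control set: 32 DMSO-only cell-control wells (high), 32 MePR drug-control wells (low) per plate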

[5] = H69AR cell proliferation blockers – human, duplicate replicates, primary screen (AID 580;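 active means viability at or under a set limit in both replicates, limit being median viability minus 3 SD, cut at about 48% in these data, passing the limit was not always enough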;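 further: 100% = mean luminescence of untreated wells and 0% = no signal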); settings: H69AR lung tumor cells viability, ATP luminescence, 72 h; at 10 µM; stronger effect = lower value
[6] = MRP1 drug-resistance reversers in H69AR cells – cell-based, doxorubicin co-treatment, pilot screen (AID 601;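 active means viability loss from added drug above about 55%, and viability with drug at most 40%, in both replicates, limit read from the data, passing the limit was not always enough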); settings: CellTiter-Glo, 72 h, at 10 µM; for differential viability (reversal): stronger effect = higher value
[7] = yeast transport mutant growth inhibition pilot in 384-well plates, post-Golgi transport modulator project (AID 636; in the data active means inhibition above about 31%); settings: absorbance 615 nm, about 18 h, stronger effect = higher value
[8] = growth suppression of yeast trafficking mutant, preliminary HTS, modulators of trafficking downstream of Golgi apparatus project, 1536-format plate, OD 615 nm (AID 637; in the data active means inhibition above about 30%); settings: yeast transport mutant growth, absorbance 615 nm, 18 h; stronger effect = higher value
[9] = H69AR cells + 2 uM doxorubicin, measured here: viability with 2 uM doxorubicin, stronger effect = lower value
[10] = H69AR cells, compound alone cytotoxicity

Sequence of Receptor tyrosine-protein kinase erbB-2 (Homo sapiens) (P04626 whole entry, looked up): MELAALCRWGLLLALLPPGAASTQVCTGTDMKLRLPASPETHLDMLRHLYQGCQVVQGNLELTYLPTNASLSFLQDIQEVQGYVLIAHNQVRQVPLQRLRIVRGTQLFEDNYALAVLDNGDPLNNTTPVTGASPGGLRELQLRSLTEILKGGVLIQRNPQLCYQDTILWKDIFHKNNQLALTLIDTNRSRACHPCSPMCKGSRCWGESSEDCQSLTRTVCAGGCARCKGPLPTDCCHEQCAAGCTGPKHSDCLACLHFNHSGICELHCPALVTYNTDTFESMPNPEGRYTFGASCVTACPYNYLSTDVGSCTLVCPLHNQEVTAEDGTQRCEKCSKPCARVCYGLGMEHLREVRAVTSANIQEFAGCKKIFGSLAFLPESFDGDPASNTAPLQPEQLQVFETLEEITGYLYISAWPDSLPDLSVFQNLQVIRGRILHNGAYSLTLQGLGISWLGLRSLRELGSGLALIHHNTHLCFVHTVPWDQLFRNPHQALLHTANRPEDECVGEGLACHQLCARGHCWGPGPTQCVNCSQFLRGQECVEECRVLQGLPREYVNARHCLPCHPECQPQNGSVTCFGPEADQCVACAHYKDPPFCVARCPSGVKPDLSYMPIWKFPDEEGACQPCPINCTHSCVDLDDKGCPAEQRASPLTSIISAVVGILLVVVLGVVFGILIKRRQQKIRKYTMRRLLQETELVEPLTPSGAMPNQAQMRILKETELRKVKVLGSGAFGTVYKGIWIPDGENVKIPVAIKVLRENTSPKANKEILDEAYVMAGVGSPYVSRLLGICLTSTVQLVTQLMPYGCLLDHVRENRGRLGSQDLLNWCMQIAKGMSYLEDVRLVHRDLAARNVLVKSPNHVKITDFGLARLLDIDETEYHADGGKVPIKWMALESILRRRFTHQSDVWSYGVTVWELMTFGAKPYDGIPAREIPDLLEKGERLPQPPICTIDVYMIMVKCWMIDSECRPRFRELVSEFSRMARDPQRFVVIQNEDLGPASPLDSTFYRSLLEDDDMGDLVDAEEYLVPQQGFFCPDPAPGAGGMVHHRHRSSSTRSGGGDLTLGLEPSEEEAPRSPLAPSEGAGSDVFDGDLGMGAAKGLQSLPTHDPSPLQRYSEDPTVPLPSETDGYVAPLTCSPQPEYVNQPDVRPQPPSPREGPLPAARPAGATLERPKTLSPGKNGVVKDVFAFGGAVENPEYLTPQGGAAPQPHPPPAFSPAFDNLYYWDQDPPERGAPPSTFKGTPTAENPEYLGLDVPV

Structure (SMILES)	viability [1] [%]	Her2 level [2]	viability [3]	viability [4]	viability [5]	differential viability (reversal) ([6]; H69AR cells + 2 uM doxorubicin)	viability [6, 9] [%]	viability [6, 10] [%]	inhibition [7]	inhibition [8]
COC(=O)c1ccccc1NC(=O)CSc1nnc(-c2ccncc2)o1	98	81.5% (inactive)	98% (inactive)	103% (inactive)	101% (inactive)	8.3% (inactive)	92.4	101	-4.67% (inactive)	0.95% (inactive)
CCOc1ccc(N(CC(=O)NC2CCCC2)S(=O)(=O)c2c(C)[nH]c(=O)[nH]c2=O)cc1	87	104% (inactive)	87% (inactive)	96.4% (inactive)	101% (inactive)	17.2% (inactive)	83.4	101	0.4% (inactive)	-3.28% (inactive)
COC(=O)C1=C(C)NC(=O)C1(Nc1ccc(Cl)cn1)C(F)(F)F (stereo not given)	90.5	83.5% (inactive)	90.5% (inactive)	103% (inactive)	96.5% (inactive)	-1.2% (inactive)	97.7	96.5	-3.59% (inactive)	-5.17% (inactive)
O=C(NC12CC3CC(CC(C3)C1)C2)c1cncc(O)c1	104	89% (inactive)	104% (inactive)	88.2% (inactive)	85.6% (inactive)	-9.31% (inactive)	94.9	85.6	-6.36% (inactive)	0.32% (inactive)
Cc1cc(C)nc(NC(=O)c2c(-c3c(Cl)cccc3Cl)noc2C)n1	84	98.5% (inactive)	84% (inactive)	94% (inactive)	85.1% (inactive)	-5.23% (inactive)	90.3	85.1	-7.73% (inactive)	-6.03% (inactive)
COC(=O)c1c(N)n(-c2cc(OC)cc(OC)c2)c2nc3ccccc3nc12	85.5	93% (inactive)	85.5% (inactive)	61.7% (inactive)	101% (inactive)	10.6% (inactive)	90.5	101	-6.35% (inactive)	3.83% (inactive)
COc1ccc(CN(C(=O)c2cccs2)c2nccs2)cc1OC	74	68.5% (inactive)	74% (inactive)	90.4% (inactive)	94.6% (inactive)	-4.98% (inactive)	99.6	94.6	-4.46% (inactive)	-0.98% (inactive)
Cc1cc(C)c(-c2cc(C(=O)Nc3c(C)n(C)n(-c4ccccc4)c3=O)[nH]n2)c(O)c1	99.5	98% (inactive)	99.5% (inactive)	97.5% (inactive)	105% (inactive)	4.32% (inactive)	100	105	-1.97% (inactive)	-5.09% (inactive)
CN(Cc1ccccc1)C(=O)c1ccc2c(c1)OCO2	101	97% (inactive)	101% (inactive)	88.2% (inactive)	108% (inactive)	17.7% (inactive)	90.3	108	-2.53% (inactive)	4.43% (inactive)
Cn1c(C(=O)N2CCN(C(=O)c3ccco3)CC2)cc2c(=O)n3ccccc3nc21	100	104% (inactive)	100% (inactive)	82.3% (inactive)	82.6% (inactive)	-0.835% (inactive)	83.4	82.6	0.26% (inactive)	-0.98% (inactive)
Cc1cc(C)cc(NS(=O)(=O)c2ccc3[nH]c(=O)[nH]c3c2)c1	108	89% (inactive)	108% (inactive)	90.1% (inactive)	85.5% (inactive)	-0.57% (inactive)	86	85.5	-2.21% (inactive)	-4.5% (inactive)
COc1cccc(-c2cc(C(=O)NCc3ccc(Cl)cc3)no2)c1	84	94% (inactive)	84% (inactive)	97% (inactive)	89.3% (inactive)	5.11% (inactive)	84.2	89.3	-6.62% (inactive)	0.82% (inactive)
CC1=C(C(=O)OCc2ccccc2)C(c2ccc(C)o2)C2=C(CCCC2=O)N1 (stereo not given)	72	88% (inactive)	72% (inactive)	113% (inactive)	103% (inactive)	13.5% (inactive)	89.1	103	-6.89% (inactive)	6.07% (inactive)
Cc1ccccc1N(C)S(=O)(=O)c1ccc2[nH]cc(C(=O)NCC3CCCO3)c(=O)c2c1 (stereo not given)	83	71% (inactive)	83% (inactive)	90.1% (inactive)	91.7% (inactive)	4.24% (inactive)	87.5	91.7	-4.61% (inactive)	0.17% (inactive)
COc1cccc(C2C(C#N)=C(N)OC3=C2C(=O)CCC3)c1OC(=O)c1ccco1 (stereo not given)	106	84% (inactive)	106% (inactive)	83.6% (inactive)	99.7% (inactive)	13.1% (inactive)	86.6	99.7	-4.53% (inactive)	3.71% (inactive)
CCOC(=O)CC(=O)CSc1[nH]c(=O)cc(C)c1C#N	87.5	106% (inactive)	87.5% (inactive)	99.3% (inactive)	108% (inactive)	4.69% (inactive)	104	108	-4.8% (inactive)	-0.16% (inactive)

Structure (SMILES)	viability [1] [%]	Her2 level [2]	viability [3]	viability [4]	viability [5]	differential viability (reversal) ([6]; H69AR cells + 2 uM doxorubicin)	viability [6, 9] [%]	viability [6, 10] [%]	inhibition [7]	inhibition [8]
CN(CCC#N)C(=O)COC(=O)c1ccc(Cl)c(S(N)(=O)=O)c1	104	97.5% (inactive)	104% (inactive)	106% (inactive)	95.9% (inactive)	7.13% (inactive)	88.8	95.9	-4.93% (inactive)	3.71% (inactive)
O=C(OCCCN1CCCC1)C1(c2ccccc2)CCCC1	82.5	117% (inactive)	82.5% (inactive)	121% (inactive)	88.6% (inactive)	6.39% (inactive)	82.2	88.6	-2.84% (inactive)	-13.3% (inactive)
COCCCNC(=O)CCc1nc2cccnc2n1Cc1ccc(OC)cc1	110	106% (inactive)	110% (inactive)	115% (inactive)	99.2% (inactive)	4.86% (inactive)	94.3	99.2	-7.03% (inactive)	1.83% (inactive)
CCc1ccc2c(CN(CC)Cc3nc4ccccc4c(=O)[nH]3)cc(=O)oc2c1	86	73.5% (inactive)	86% (inactive)	75.4% (inactive)	67.9% (inactive)	36.3% (inactive)	31.7	67.9	-1.32% (inactive)	-7.27% (inactive)
O=C(NC1CCS(=O)(=O)C1)N1CCCCC1 (stereo not given)	102	79.5% (inactive)	102% (inactive)	103% (inactive)	89.6% (inactive)	1.27% (inactive)	88.3	89.6	-5.92% (inactive)	-2% (inactive)
O=C(NC1CCCC1)C(c1ccco1)N(Cc1ccccc1)C(=O)c1csnn1 (stereo not given)	88.5	76% (inactive)	88.5% (inactive)	76.4% (inactive)	97.5% (inactive)	1.57% (inactive)	95.9	97.5	-8.65% (inactive)	4.44% (inactive)
CCNc1nc(N2CCOCC2)nc(N(c2ccccc2)c2ccccc2)n1	80.5	97% (inactive)	80.5% (inactive)	62.2% (inactive)	84.2% (inactive)	4.78% (inactive)	79.4	84.2	-3.55% (inactive)	-10% (inactive)
Clc1ccc(SCCn2ccnc2)cc1	96	96% (inactive)	96% (inactive)	94.3% (inactive)	96.2% (inactive)	11.8% (inactive)	84.3	96.2	-6.22% (inactive)	-10.2% (inactive)
COc1ccc(Cn2nnnc2C(c2cccs2)N2CCOCC2)cc1 (stereo not given)	105	123% (inactive)	105% (inactive)	90.9% (inactive)	109% (inactive)	-1.24% (inactive)	111	109	3.16% (inactive)	5.33% (inactive)
CN(C1CCS(=O)(=O)C1)S(=O)C12CC3CC(CC(C3)C1)C2 (stereo not given)	83	95.5% (inactive)	83% (inactive)	92.8% (inactive)	99.9% (inactive)	3.66% (inactive)	96.3	99.9	-5.75% (inactive)	-5.08% (inactive)
COc1ccc(OCc2nc(N)nc(Nc3cccc(C)c3C)n2)cc1	98.5	120% (inactive)	98.5% (inactive)	111% (inactive)	103% (inactive)	7.49% (inactive)	96	103	-4.55% (inactive)	-6% (inactive)
CCOC(=O)C1CCN(C(c2cc3cc(C)cc(C)c3[nH]c2=O)c2nnnn2C2CCCCC2)CC1 (stereo not given)	69.5	80% (inactive)	69.5% (inactive)	57.3% (inactive)	62.8% (inactive)	5.56% (inactive)	57.2	62.8	-2.6% (inactive)	2.38% (inactive)
C=CCc1c(C)nc(SC)nc1Nc1ccc(C(=O)O)cc1	106	74.5% (inactive)	106% (inactive)	84.2% (inactive)	86.9% (inactive)	1.22% (inactive)	85.7	86.9	-6.89% (inactive)	3.28% (inactive)
Cc1nc2c(C(=O)O)cnn2c(C)c1Cc1ccccc1F	97.5	141% (inactive)	97.5% (inactive)	70.6% (inactive)	87.4% (inactive)	2.52% (inactive)	84.8	87.4	1.84% (inactive)	-8.33% (inactive)
CCOC(=O)c1c(C)[nH]c(C)c1C(=O)COc1ccc(NC(=O)c2ccco2)cc1	88.5	102% (inactive)	88.5% (inactive)	91.8% (inactive)	86.9% (inactive)	-6.89% (inactive)	93.8	86.9	-1.43% (inactive)	3.65% (inactive)
O=C(c1ccc(Cl)cc1)C1CCN(C(=O)NC2CCCCC2)CC1	92	92% (inactive)	92% (inactive)	101% (inactive)	101% (inactive)	14% (inactive)	87	101	-4.8% (inactive)	-7.26% (inactive)
